This sample holds only a part of the variants without activity.
B1: tRNA (parent)
chain: GUUCCGUUGGCGUAAUGGUAACGCGUCUCCCUCCUAAGGAGAAGACUGCGGGUUCGAGUCCCGUACGGAACG

Variants of: B1
Experiment: yeast fitness relative to wild type (ratio to wild type); higher = fitter; tRNA-Arg(CCU), competitive growth, 37 C, YPD
How it was run: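 Genotype frequency changes were the basis for Darwinian fitness relative to wild type. The frequencies came from 100-nucleotide paired-end sequencing of gene amplicons from the start population and each end population of pooled yeast strains with tRNA-Arg(CCU) gene variants at the native locus. Competition ran in YPD at 37°C for 24 hours in six replicates, genotypes needed ≥ 100 starting reads, and estimates < 0.5 were set to 0.5.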

Q: For GUUCCGUUGGCGUGAUGGUAACGCGUCUCCCUCAUAAGGAGAAGACUGUGCGUUCGAGUCUCGUACGGAACG, which yeast fitness is on record?
A: Its yeast fitness is no more than 0.5.

Q: With GUUCCGUUGGCGUGAUGGUAACGCGUCUCCCUCGUAAGGAGACGACUGCGGGUUCGAGUCCCGUACGGAGCG as the variant, how does the yeast fitness read?
A: Its yeast fitness is no more than 0.5.

Q: With GUUCCGUUGGCGUGAUGGUAACGCGUCUCCGUUCUAACGAGAAGACUGCGGGUUCGACUCCCGUACUGAACG as the variant, how does the yeast fitness read?
A: The yeast fitness was no more than 0.5.

Q: For GUUCCGUUGGCGUGAUGGUAACGCGUCUCCCUCAUAAGGAGAAGACUGCGGGUUCGAGUCCCGUACGGCACG, which yeast fitness is on record?
A: The yeast fitness was 0.605.

Q: With GUUCCGUUGGCGUGAUGGUAACGCGUCUCCCUUCUAAGGAGAAGACAGCGCGUUCGAGUCCUGUACGGAACG as the variant, how does the yeast fitness read?
A: The yeast fitness was 0.514.

Q: For GUUCCGUUGGCGUGAUGGUAACGCGUCUCCCUCCUAAGGAGAAGAAUGCGGGUUCGGGUCCCGUACGGAACG, which yeast fitness is on record?
A: The yeast fitness was 0.743.

Q: Which yeast fitness does the source give for GUUCCGUUGGCGUGAUGGUAACGCGUCUCCCUGCUAAGGAGAAGACUGCGGGUUCGAGUCCCGUACGGAACG here?
A: The yeast fitness was no more than 0.5.

Q: Which yeast fitness does the source give for GUUCCGUUGGCGUGAUGGUAACGCGUCUCCCUUCUAAGGAGAAGACUGCGGGUUCGAGUCCCGUACGGAACG here?
A: The yeast fitness was 0.616.

Q: For GUUCCGUUGGCGUGAUGGUAACGCGUCUCCCUACUAAGGAGAAGACUGCGGGUUCGAGUCCCGUACGGAACG, which yeast fitness is on record?
A: The yeast fitness was 0.516.

Q: With GUUCCGUUGGCGUGAUGGUAACGCGUCUCCCUCAUAAGGAGAAGACUGCGGGUUCGAGUACCGUACGGAACG as the variant, how does the yeast fitness read?
A: Its yeast fitness is no more than 0.5.

Q: With GUUCCGUUGGCGUGAUGGUAACGCGUCUCCCUCAUAACGAGAAGACUGCGGGUUCGAGUCCCGUACGGAACG as the variant, how does the yeast fitness read?
A: The yeast fitness was 0.676.

Q: Which yeast fitness does the source give for GUUCCGUUGGCGUGAUGGUAACGCGUCUCCUUCCUAAGGAGUAGACUGCGGGUUCGAGUCCCGUACGGUACG here?
A: The yeast fitness was 0.544.

Q: For GUUCCGUUGGCGUGAUGGUAACGCGUCUCCUUCCUAAGGAGAAGACUGCGGGUUAGAGUCCCGUACAGAGCG, which yeast fitness is on record?
A: The yeast fitness was no more than 0.5.

Q: For GUUCCGUUGGCGUGAUGGUAACGCGUCUCCCUCCUAAGGAGAAGACUGGGGGUUCGAGUCCCGUACGGAACG, which yeast fitness is on record?
A: Its yeast fitness is 0.815.

Q: With GUUCCGUUGGCGUGAUGGUAACGCGUCUCCCUCCUAAGGAGAAGAUUGCCGGUUUGUGUCCGGUACGGAACG as the variant, how does the yeast fitness read?
A: Its yeast fitness is 0.571.

Q: With GUUCCGUUGGCGUGAUGGUAACGCGUCUCCCUCCUAAGGAGAAGAGUGCGCGUUCGAGUCCCGUACGGAACG as the variant, how does the yeast fitness read?
A: The yeast fitness was no more than 0.5.

Q: With GUUCCGUUGGCGUGAUGGUAACGCGUCUCCCUCCUAAGGAGAAGAGUGCGGGUUCGAGUCCUGUACGGAACG as the variant, how does the yeast fitness read?
A: Its yeast fitness is 0.725.

Q: With GUUCCGUUGGCGUGAUGGUAACGCGUCUCCGUCCUAAGGAGAAGACUGCGGGUGCGCGUCCUGUACGGAACG as the variant, how does the yeast fitness read?
A: Its yeast fitness is no more than 0.5.

Q: Which yeast fitness does the source give for GUUCCGUUGGCGUGAUGGUAACGCGUCUCCCUCGUAAGGAGACGACUGCGGGUUCGAGUCCCGUACGGAACG here?
A: The yeast fitness was 0.591.

Q: For GUUCCGUUGGCGUGAUGGUAACGCGUCUCCCUCAUAACGAGAAGACUACGGGUUCGAGUCCCGUACGGCACG, which yeast fitness is on record?
A: The yeast fitness was no more than 0.5.

Q: With GUUCCGUUGGCGUGAUGGUAACGCGUCUCCCUCCUAAGGAGAAGAGUGCGGGUUCGAGUCCCGUACGGAACG as the variant, how does the yeast fitness read?
A: The yeast fitness was 0.989.

Q: For GUUCCGUUGGCGUGAUGGUAACGCGUCUCCCUCUUAAGGGGAAGACUGCGGGUUCGAGUCCCGUACGGAACG, which yeast fitness is on record?
A: Its yeast fitness is 0.541.

Q: With GUUCCGUUGGCGUGAUGGUAACGCGUCUCCCUUCUAAGGAGAGGACUGCGGGUUCGAGUCCCGUACGGAACG as the variant, how does the yeast fitness read?
A: Its yeast fitness is no more than 0.5.

Q: Which yeast fitness does the source give for GUUCCGUUGGCGUGAUGGUAACGCGUCUCCCUCGUAAGGAGAAGACUGCGGGUUCGAGUCCCGUACGGAACG here?
A: The yeast fitness was 0.608.

Q: With GUUCCGUUGGCGUGAUGGUAACGCGUCUCCCUUCUAAAGAGAAGACUGCGGGUUUGAGUCCCGUACGGAACG as the variant, how does the yeast fitness read?
A: The yeast fitness was no more than 0.5.

Q: With GUUCCGUUGGCGUGAUGGUAACGCGUCUCCCUUCUAAGGUGAAGACUGCGGGUUCGAGUCCGGUACGGAACG as the variant, how does the yeast fitness read?
A: The yeast fitness was 0.68.

Q: With GUUCCGUUGGCGUGAUGGUAACGCGUCUCCCUCGUAAGGAGACGACUGCGGGUUCGAGUCCCGUGCGGAACG as the variant, how does the yeast fitness read?
A: The yeast fitness was 0.558.

Q: For GUUCCGUUGGCGUGAUGGUAACGCGUCUCCUUCCUAAGGAGAAGACUGCGGGUUAGAGUCCCGUACGGAACG, which yeast fitness is on record?
A: Its yeast fitness is 0.552.

Q: For GUUCCGUUGGCGUGAUGGUAACGCGUCUCCUUCCUAAGGAGAAGACUGCGGGUUAGAGUCCCGUACGGAGCG, which yeast fitness is on record?
A: Its yeast fitness is no more than 0.5.

Q: Which yeast fitness does the source give for GUUCCGUUGGCGUGAUGGUAACGCGUCUCCUUCCUAAGGAGAAGACUGCGGGUUCGAGUCCCGUACGGAACG here?
A: Its yeast fitness is 0.932.

Q: For GUUCCGUUGGCGUGAUGGUAACGCGUCUCCUUCCUAAGGAGAAGACUGUGGGUUCGAGUCCCGUACGGAACG, which yeast fitness is on record?
A: Its yeast fitness is 0.809.

Q: With GUUCCGUUGGCGUGAUGGUAACGCGUCUCCUUCCUAAGGAGAAGACUGAGGGUUCGAGUCCCGUACGGAACG as the variant, how does the yeast fitness read?
A: The yeast fitness was no more than 0.5.

Q: For GUUCCGUUGGCGUGAUGGUAACGCGUCUCCGUCCUAAGGAGAAGAGUGCGGGUUCGAGUCCCGUACGGAACG, which yeast fitness is on record?
A: Its yeast fitness is 0.577.

Q: With GUUCCGUUGGCGUGAUGGUAACGCGUCUCCCUCUUAAGGAGAAGACUGCGGGUUCGAGUCCCGUAUGGAUCG as the variant, how does the yeast fitness read?
A: The yeast fitness was no more than 0.5.

Q: Which yeast fitness does the source give for GUUCCGUUGGCGUGAUGGUAACGCGUCUCCCUCCUAAGGAGAAGACUGAGGGUUCGAGUCUGGUACGGAACG here?
A: Its yeast fitness is no more than 0.5.

Q: With GUUCCGUUGGCGUGAUGGUAACGCGUCUCCGUCCUAAGGAGAAGACUGCGGGUUCGAAUCCCGUACGGAACG as the variant, how does the yeast fitness read?
A: Its yeast fitness is no more than 0.5.

Q: With GUUCCGUUGGCGUGAUGGUAACGCGUCUCCCUCCUAAGGAGAAGAGUGCGGGUUCGAGUCCCGUACGGUACG as the variant, how does the yeast fitness read?
A: The yeast fitness was 0.861.

Q: Which yeast fitness does the source give for GUUCCGUUGGCGUGAUGGUAACGCGUCUCCCUCGUAAGGAGAAGACUGCGGGUUCGAGUCACGUACGGAACG here?
A: Its yeast fitness is no more than 0.5.

From the RNAGym collection of RNA variant scans (doi:10.1126/science.aae0568)
